Consider two compounds from paper PMC4489320 (Clinical Pharmacology in Drug Development, 2014).

Where only a bound is given, the exact number is not on record here.

The test system of data set [1] is healthy adults. As to the kind of experiment: Thorough QT/QTc crossover study, Holter ECG recordings. The data set is classed as in vivo, human. An outline of the steps: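 Three-period crossover in healthy adults (QTcF >450 ms excluded), with 14-day washouts and six Williams-square sequences. Dosing was placebo, a 0.1 mg/kg IV bolus over 30 s, or oral moxifloxacin 400 mg at Hour 1. ECGs came from 24-h Holter recordings read blind, with baseline the mean of −1, −0.5 and −0.25 h values. QTcI/QTcF/QTcB time-matched ddQTc was analysed by linear mixed-effect models with one-sided 95% CI.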

For data set [2], the system named is healthy adults. As to the kind of experiment: Treatment-emergent adverse events. In kind it is in vivo, human. The note with it: 0.1 mg/kg IV single dose.
The conditions of data set [3]: in vitro and in vivo studies; ref data on file; cited from earlier work.

For the compound `COc1c(N2C[C@@H]3CCCN[C@@H]3C2)c(F)cc2c(=O)c(C(=O)O)cn(C3CC3)c12` [moxifloxacin], in the data set with healthy adults [1] (healthy subjects, single dose), the “number of subjects with QTcF intervals >450 but ≤480 milliseconds” value was “five” and the “percentage of subjects with QTcF intervals >450 but ≤480 milliseconds” value was 8.3%. For the same compound, the “peak mean difference in dQTcI and dQTcF vs placebo” value in the data set on healthy adults [1] (moxifloxacin 400 mg oral, 2 hours after administration (Hours 3 and 4)) is “around 12 milliseconds”. Further, in the data set with healthy adults [1] (moxifloxacin 400 mg oral, Hours 2, 3, 4 and 5), the “lower bound of ddQTcF vs placebo at prespecified timepoints” value is “above 5 milliseconds”. Besides, in the data set with healthy adults [1] (moxifloxacin 400 mg oral, Hours 3 to 10 (2–9 hours after moxifloxacin dosing)), the “lower bound of the one-sided 95% CI of ddQTcF vs placebo” value is on record as > 5 milliseconds.
Regarding peginesatide, in the data set on healthy adults [1] (healthy subjects, 0.1 mg/kg IV single dose), the “effects on heart rate, PR interval, or QRS interval” value is given as “no peginesatide-related effects”. Further, in the data set with healthy adults [1] (healthy subjects, single dose), the “number of subjects with QTcF intervals >450 but ≤480 milliseconds” value is recorded as 0 subjects and the “subjects with >30 milliseconds increase in QTcF” value was “no subject”. For the same compound, the “slope of linear relationship between ddQTcF and plasma concentration” value in the data set on healthy adults [1] (linear mixed-effects model, P = 0.126, 90% CI (<−0.0005, 0.002), not statistically significant) is 0.001. Moreover, in the data set on healthy adults [2], the “subjects with cardiac disorder TEAE” value is “No subject”. Also, the “severity of TEAEs” value in the data set with healthy adults [2] (healthy subjects) is listed as “mild or moderate”. The metabolism result in data set [3] is “negligible metabolism”.
